The values below come from ChEMBL document CHEMBL4138171, “Design, synthesis and biological evaluation of novel aryldiketo acids with enhanced antibacterial activity against multidrug resistant bacterial strains” (Eur J Med Chem, 2018).

Where only a bound is given, the exact number is not on record here.

The test system of data set [1] is Escherichia coli. Description: Antibacterial activity against Escherichia coli NCTC 12241 after 16 hrs by microdilution method. The settings on record: NCTC 12241, 16 h. It counts as functional. In short, it runs like this:
(§1)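 Broth microdilution in cation-adjusted Mueller-Hinton broth (20 mg/l Ca2+, 10 mg/L Mg2+), inoculum 5×10^5 CFU/mL. Compounds from DMSO stocks, final DMSO <1%, tested over 0.12–128 µg/ml. Incubated 37 °C and read visually after 16 h. MIC is the lowest concentration with no visible growth, determined at least twice and converted to µmol/L.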

Data set [2] has as its system Staphylococcus aureus. In words: Antibacterial activity against tetracycline/methicillin-resistant Staphylococcus aureus XU212 after 16 hrs by microdilution method. It counts as functional. The note with it: XU212, 16 h. The procedure, abridged: (§2)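 Broth microdilution in cation-adjusted Mueller-Hinton broth (20 mg/l Ca2+, 10 mg/L Mg2+), inoculum 5×10^5 CFU/mL. Compounds in DMSO, solvent under 1% in well, tested over 0.12-128 µg/ml. […] Each determined at least twice; values converted to µmol/L.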

In data set [3] the test system is Enterococcus faecalis. Description: Antibacterial activity against Enterococcus faecalis NCTC 12697 after 16 hrs by microdilution method. The format is functional. The settings on record: NCTC 12697, 16 h. The procedure, abridged:
as §1

Data set [4] concerns Staphylococcus aureus. In words: Antibacterial activity against Norfloxacin-resistant Staphylococcus aureus 1199B over-expressing NorA after 16 hrs by microdilution method. It counts as functional. In short, it runs like this:
as §2

Data set [5] concerns Bacillus subtilis. In words: Antibacterial activity against Bacillus subtilis NCTC 10400 after 16 hrs by microdilution method. It counts as functional. The settings on record: NCTC 10400, 16 h. In short, it runs like this: as §1
The test system of data set [6] is Staphylococcus aureus. Description: Antibacterial activity against Staphylococcus aureus EMRSA-15 after 16 hrs by microdilution method. The format is functional. The note with it: EMRSA-15, 16 h. In short, it runs like this:
as §1

In data set [7] the test system is Staphylococcus aureus. Description: Antibacterial activity against methicillin-resistant Staphylococcus aureus NCTC 13373 after 16 hrs by microdilution method. The format is functional. The note with it: NCTC 13373, 16 h. In short, it runs like this: as §2
Data set [8] relates to Staphylococcus aureus. Description: Antibacterial activity against erythromycin-resistant Staphylococcus aureus RN4220 after 16 hrs by microdilution method. It counts as functional. The note with it: RN4220, 16 h. The procedure, abridged: as §2
Data set [9] concerns Staphylococcus aureus. Description: Antibacterial activity against methicillin-sensitive Staphylococcus aureus NCTC 12981 after 16 hrs by microdilution method. It counts as functional. The settings on record: NCTC 12981, 16 h. In short, it runs like this:
as §1

The target in data set [10] is T1, Albumin (Homo sapiens, UniProt P02768). In words: Binding affinity to human serum albumin at 310K by fluorescence spectroscopic method. It counts as ADME. The settings on record: isolated protein. In short, it runs like this: (§3)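 Fatty acid-free HSA held at 5 × 10^-7 M in 30 mM PBS pH 7.38, titrated with compound DMSO stock at 0.5–8 molar equivalents (final DMSO ≤2%). Equilibrated 20 min after each addition. Fluorescence excitation 280 nm, emission 300–450 nm, PBS background subtracted. Quenching recorded at 293, 303 and 310 K and analysed by Stern-Volmer, molar ratio and van't Hoff treatment.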

Data set [11] deals with T1, Albumin. Description: Binding affinity to human serum albumin at 310K by Stern-Volmer plot method. The format is ADME. The note with it: isolated protein. The procedure, abridged:
as §3

The nature of data set [12]: Acidity constant, pKa of the compound at 5 x 10^-5 M by UV/Vis spectrophotometric titration method. It counts as physicochemical. In short, it runs like this:
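Spectrophotometric titration at 20 ± 0.5 °C of a 5 × 10^-5 M working solution (ethanol, then 10 mM phosphate buffer pH 10.44, I = 0.1 M NaCl). Acidified stepwise with H3PO4 to pH ~4, with pH monitored continuously. UV/Vis spectra 210–600 nm against blank. pKa2 taken from the slope of the linearized absorbance equation. Three sets; mean ± 95% CI.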

Data set [13] concerns the target T1, Albumin. Description: Binding affinity to human serum albumin assessed as change in enthalpy at 293K by Van't Hoff plot method. The note with it: isolated protein. It counts as ADME. The procedure, abridged:
as §3

In data set [14] the target is T1, Albumin. In words: Binding affinity to human serum albumin assessed as Gibbs free energy change at 293K by Van't Hoff plot method. The format is ADME. The settings on record: isolated protein. In short, it runs like this:
as §3

Data set [15] concerns the target T1, Albumin. In words: Binding affinity to human serum albumin at 293K by Van't Hoff plot method. It counts as ADME. The note with it: isolated protein. In short, it runs like this:
as §3

Data set [16] concerns the target T1, Albumin. Description: Binding affinity to human serum albumin at 293K by Stern-Volmer plot method. It counts as ADME. The note with it: isolated protein. In short, it runs like this:
as §3

Data set [17] has as its target T1, Albumin. In words: Binding affinity to human serum albumin at 303K by Stern-Volmer plot method. It counts as ADME. The settings on record: isolated protein. In short, it runs like this: as §3
The target of data set [18] is T1, Albumin. In words: Binding affinity to human serum albumin assessed as Gibbs free energy change at 303K by Van't Hoff plot method. It counts as ADME. The settings on record: isolated protein. The procedure, abridged:
as §3

The target in data set [19] is T1, Albumin. Description: Binding affinity to human serum albumin at 303K by fluorescence spectroscopic method. It counts as ADME. The settings on record: isolated protein. The procedure, abridged:
as §3

Data set [20] can be described thus: Octanol/phosphate buffer distribution co-efficient, log D of the compound at 7.4 by shake-flask method. It counts as physicochemical. The note with it: pH 7.4. In short, it runs like this:
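Shake-flask partition between octanol and 10 mM phosphate buffer pH 7.4. Compound stock 5.0 × 10^-3 M in buffer-saturated octanol. Aqueous concentration measured spectrophotometrically against a calibration curve; octanol concentration taken by difference. Three octanol/buffer volume ratios; mean ± 95% CI.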

The target in data set [21] is T1, Albumin. Description: Binding affinity to human serum albumin at 303K by Van't Hoff plot method. It counts as ADME. The note with it: isolated protein. The procedure, abridged:
as §3

Data set [22] has as its target T1, Albumin. In words: Binding affinity to human serum albumin assessed as Gibbs free energy change at 310K by Van't Hoff plot method. The format is ADME. The settings on record: isolated protein. The procedure, abridged:
as §3

The target in data set [23] is T1, Albumin. Description: Binding affinity to human serum albumin at 310K by Van't Hoff plot method. It counts as ADME. The settings on record: isolated protein. The procedure, abridged:
as §3

The nature of data set [24]: Cytotoxicity against human MRC5 cells. It counts as cell-based.
In data set [25] the target is T1, Albumin. In words: Binding affinity to human serum albumin at 293K by fluorescence spectroscopic method. It counts as ADME. The settings on record: isolated protein. The procedure, abridged:
as §3

For data set [26], the target named is T1, Albumin. Description: Binding affinity to human serum albumin assessed as change in entropy at 293K by Van't Hoff plot method. The settings on record: isolated protein. The format is ADME. The procedure, abridged:
as §3

In data set [27] the test system is Staphylococcus aureus. Description: Potency index, ratio of norfloxacin MIC to test compound MIC for Norfloxacin-resistant Staphylococcus aureus 1199B over-expressing NorA. The format is functional.

T1 sequence (P02768 whole entry): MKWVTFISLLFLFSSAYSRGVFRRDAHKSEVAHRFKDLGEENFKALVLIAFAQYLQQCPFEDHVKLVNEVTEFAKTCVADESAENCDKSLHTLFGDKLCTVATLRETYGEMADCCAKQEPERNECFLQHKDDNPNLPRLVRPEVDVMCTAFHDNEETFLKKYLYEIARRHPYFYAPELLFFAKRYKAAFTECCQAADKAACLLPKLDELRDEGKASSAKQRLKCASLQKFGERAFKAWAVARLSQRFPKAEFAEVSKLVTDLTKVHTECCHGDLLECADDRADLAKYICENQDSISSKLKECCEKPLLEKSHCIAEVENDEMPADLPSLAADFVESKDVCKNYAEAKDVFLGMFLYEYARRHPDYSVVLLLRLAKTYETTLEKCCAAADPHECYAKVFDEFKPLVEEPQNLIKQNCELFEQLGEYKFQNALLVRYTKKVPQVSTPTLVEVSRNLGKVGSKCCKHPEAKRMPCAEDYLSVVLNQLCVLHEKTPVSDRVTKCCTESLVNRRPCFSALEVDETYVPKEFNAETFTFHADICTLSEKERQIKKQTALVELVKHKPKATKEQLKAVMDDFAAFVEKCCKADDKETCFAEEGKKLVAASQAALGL

Consider `CN1CCN(c2ccc(C(=O)/C=C(\O)C(=O)O)cc2)CC1`, for which the MIC in data set [1], in [2], in data set [3], in [4], in data set [5] and in [6] was > 128 µg/mL throughout. The MIC in data set [7], in data set [8] and in data set [9] was > 128 µg/mL throughout.
Regarding `O=C(O)/C(O)=C/C(=O)c1cc(C2CCCCC2)ccc1C1CCCCC1`, the MIC was > 128 µg/mL in data set [1]; 11 µM in data set [2]; 6 µM in data set [3]; 11 µM in data set [4]; 125 µM in [5]; 22 µM in [6]. The MIC in data set [7], in data set [8] and in [9] was 11 µM throughout. Also, the results for the logKb in data set [10], in data set [19] and in data set [25] were 6.75, 6.84 and 7.02, respectively. Besides, the KSV in data set [11] is 1.48 ×10⁶ /M; in [16], 1.72 ×10⁶ /M; in data set [17], 1.6 ×10⁶ /M. The Ka in data set [11] is reported as 0.95 ×10⁶ /M; in data set [16], 1.06 ×10⁶ /M; in data set [17], 1.02 ×10⁶ /M. Also, the figures for the Kq in data set [11], in [16] and in [17] were 2.09 ×10¹⁴ /M/s, 2.42 ×10¹⁴ /M/s and 2.26 ×10¹⁴ /M/s, respectively. The pKa at 50 µM in data set [12] is 7.56. The deltaH in [13] was -1.59 kcal/mol. The figures for the deltaG in data set [14], in data set [18] and in data set [22] were -8.36 kcal/mol, -8.6 kcal/mol and -8.75 kcal/mol, respectively. Besides, the values for the lnK in data set [15], in data set [21] and in data set [23] were 14.36 M⁻¹, 14.29 M⁻¹ and 14.21 M⁻¹, respectively. The molecule further yielded a logD in data set [20] of 2.6. This molecule also showed an IC90 in data set [24] of 30 µM. Besides, the deltaS in data set [26] is recorded as 96.76 J/mol/K.
In the case of `Cc1cc(C(=O)/C=C(\O)C(=O)O)cc(C)c1O`, the MIC in data set [1], in [2], in [3], in data set [4], in [5] and in data set [6] was > 128 µg/mL each time. Besides, the MIC in data set [7], in [8] and in [9] was > 128 µg/mL throughout.
For `CN(C)c1ccc(C(=O)/C=C(\O)C(=O)O)cc1`, the MIC in [1], in data set [2], in [3], in [4], in data set [5] and in data set [6] was > 128 µg/mL each time. Besides, the MIC in [7], in [8] and in data set [9] was > 128 µg/mL each time.
In the case of `CC(C)c1cc(C(C)C)c(C(=O)/C=C(\O)C(=O)O)c(C(C)C)c1`, the MIC was > 128 µg/mL in data set [1]; 50 µM in data set [2]; > 128 µg/mL in data set [3]; 25 µM in data set [4]; 25 µM in [5]; 25 µM in [6]. Further, the MIC is > 128 µg/mL in [7], 50 µM in [8] and 13 µM in data set [9]. For the same molecule, the IC90 in data set [24] came out at 90 µM.
Take `CCc1cc(CC)c(C(=O)/C=C(\O)C(=O)O)c(CC)c1`: the MIC in data set [1] is > 128 µg/mL; in [2], 232 µM; in data set [4] it was 116 µM; in data set [6] it was 232 µM; in [8] it was 232 µM. Also, the Ratio in data set [27] is 10.
